Measured values collected from several papers.
Each line is one published result; the experiments were not run side by side.
Target: Misshapen-like kinase 1 (MINK1, Homo sapiens, UniProt Q8N4C8)

| SMILES | observed | technique | tested at | remaining binding |
| --- | --- | --- | --- | --- |
| CN(C)c1nccc(-c2cnn3ncccc23)n1 | binding | – | 1 µM | 81% |
| O=C(NC[C@@H]1[C@H]2CN(C(=O)OCc3cc(C(F)(F)F)cc(C(F)(F)F)c3)C[C@@H]12)c1ccc2[nH]nnc2c1 | cell-free assay | competition with immobilised ligand | 1 µM | 72% |
| Cc1cnn2ncc(-c3ccnc(N(C)C)n3)c2c1 | binding | – | 1 µM | 92% |
| O=C(Nc1c[nH]nc1C(=O)NC1CCNCC1)c1cc(F)cc(F)c1 | binding | competition with immobilised ligand | 1 µM | 93% |
| O=C(Nc1cccnn1)N1CC(C/C=C/c2cncc(Oc3ccc(C(F)(F)F)cn3)n2)C1 | cell-free assay | competition with immobilised ligand | 1 µM | 100% |
| COc1ccnn2ncc(-c3ccnc(N(C)C)n3)c12 | binding | – | 1 µM | 81% |
| CN(C)C(=O)Cn1cc(-c2nc([C@@](C)(c3ccc(-c4cnc(N)nc4)cc3)C3CC3)no2)cn1 | cell-free assay | competition with immobilised ligand | 1 µM | 85% |
| N[C@H]1CCN(c2nccc(-c3cnn4ncccc34)n2)C1 | binding | – | 1 µM | 100% |
| CNCc1ccccc1-c1csc([C@H](C)Nc2nc(C)nc3cc(OC)c(OC)cc23)c1 | cell-free assay | competition with immobilised ligand | 1 µM | 88% |
| FC(F)(F)Oc1cccc(-c2cnc3ccc(-c4ccncc4)nn23)c1 | binding | competition with immobilised ligand | 5 µM | 7.2% |
| Cc1c[nH]c2nccc(Oc3c(F)cc(Nc4cc(Cl)nc(N)n4)cc3F)c12 | cell-free assay | competition with immobilised ligand | 0.1 µM | 100% |
| COc1ncc2cc3ccccc3nc2c1C#N | cell-free assay | competition with immobilised ligand | 5 µM | 99% |
| CN(c1nccc(-c2cnn3ncccc23)n1)C1CC1 | binding | – | 1 µM | 100% |
| C[C@@H](c1ccc(-n2cnc3c(N)ncnc32)cc1)N1CCc2nn(C)c(Cc3ccccc3)c2C1=O | binding | competition with immobilised ligand | 0.1 µM | 88% |
| O=C(NCCCN1CCOCC1)c1ccc(Nc2nccc(-c3cc4ccccc4s3)n2)cc1 | binding | competition with immobilised ligand | 1 µM | 46% |
| C[C@@H]1CCN(c2nccc(-c3cnn4ncccc34)n2)C1 | binding | – | 1 µM | 74% |
| C=CC(=O)N1CCC(C(=O)NCC(=O)N2CCN(c3nc(-c4cnc(N)nc4C(F)F)nc(N4CCOCC4)n3)CC2)CC1 | binding | competition with immobilised ligand | 1 µM | 99% |
| N#Cc1ccc(Nc2ccc3[nH]c(=O)[nH]c3c2)c(Cl)c1 | cell-free assay | competition with immobilised ligand | 1 µM | 91% |
| O=C(c1ccc(Nc2nccc(-c3cc4ccccc4s3)n2)cc1)N1CCC(N2CCCC2)CC1 | binding | competition with immobilised ligand | 1 µM | 57% |
| O=C(Nc1cnc(Oc2ccc(F)cc2)nc1)N1CCc2ncccc2[C@@H]1c1ccc(F)cc1 | cell-free assay | competition with immobilised ligand | 1 µM | 100% |
| O=C(NCCCN1CCOCC1)c1ccc(Nc2ncc(Cl)c(-c3ccc(Cl)s3)n2)cc1 | binding | competition with immobilised ligand | 1 µM | 20% |
| COc1cnc(Nc2cccc(S(N)(=O)=O)c2)nc1N1CCN(c2ccccc2)CC1 | binding | competition with immobilised ligand | 1 µM | 76% |
